Data on 38 variants can be found in the RNAGym collection of RNA variant scans (doi:10.1126/science.aae0568).

B1: tRNA (parent)
chain: GUUCCGUUGGCGUAAUGGUAACGCGUCUCCCUCCUAAGGAGAAGACUGCGGGUUCGAGUCCCGUACGGAACG

This sample holds only a part of the variants without activity.

In this data set the parent is B1. Description: yeast fitness relative to wild type (ratio to wild type); higher = fitter; tRNA-Arg(CCU), competitive growth, 37 C, YPD. Summed up:
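Variants of the tRNA-Arg(CCU) gene, chemically synthesised with a 3% per-site mutation rate at 69 sites, were placed at the native genomic locus in Saccharomyces cerevisiae. The pooled strains were competed in YPD at 37°C for 24 hours in six parallel replicates. Gene amplicons from the start population and from each end population were read by 100-nucleotide paired-end sequencing. Darwinian fitness relative to wild type came from changes in genotype frequencies; genotypes needed ≥ 100 starting reads, and estimates < 0.5 were set to 0.5.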
Regarding GUUCCGUAGGUGUAAUGGUAACGCGUCUCCCUCCUAUGGAGAAGACUGCGGGUUCGAGUCCCGAACGGAACG [U8A C11U A37U U64A], the yeast fitness was 0.545.

As to GUUCCGUAGGCGUAAUGGUAACGUGUCUCCCUCCUAAGGAGAAGACCGCGGGUUCGAGUCCCGUACGGAACG [U8A C24U U47C], the yeast fitness stood at 0.575.

As for GUUCCGUAGGCGUAAUGGUAACGCGUCUGCCUCCUAAGGAGAAGACUGCGGGUUCGAGUCCCGUACGGAGCG [U8A C29G A70G], the yeast fitness is not above 0.5.

Consider GUUCCGUAGGCGUAAUGGUAACGUGUCUCCCUCCUAAGGCGCAGUCUGCGGGUUCGAGUCCCGUACGGAACG [U8A C24U A40C A42C A45U], for which the yeast fitness was not above 0.5.

On to GUUCCGUAGGCGUAAUGGUAAUGCGUCUCCCUCCUAAGGAGAAGACUGCGGGUUCAAGACCCGUACGGAACG [U8A C22U G56A U59A], for which the yeast fitness was not above 0.5.

Take GUUCCGUAGGCGUAAUGGUAACGUGUCUCCCUCCUAAGGUGCAGUCUGCGGGUUCGAGUCCCGUACGGAACG [U8A C24U A40U A42C A45U]: the yeast fitness came out at 0.563.

GUUCCGUAGGCGUAAUGGUAAGGCGUCUCCCUCCUAAGGAGAAGACUGCGGGUUGGAGUCCCGUACGGAACG [U8A C22G C55G]: the yeast fitness is 0.651.

For GUUCCGUAGGCGUAAUGGUAACGCGUGUCCCUCCUAAGAAGAAGAUUGCGGGUUCGAGUCCCGUACAGAACG [U8A C27G G39A C46U G67A], the yeast fitness is not above 0.5.

In the case of GUUCCGUAGGCGUAAUGGUAAGGCGUCUCCCUCCUUAGGAGAAGACUGCGGGUUCGAGUCCCGUACGGAACG [U8A C22G A36U], the yeast fitness was not above 0.5.

GUUCCGUAGGUGUAAUGGCAACGCGUCUCCCUCCUAAGGAGAAGAAUGCGGGUUCGAGUCCCGUAUGGAACG [U8A C11U U19C C46A C66U]: the yeast fitness stood at 0.578.

For GUUCCGUAGGCGUAAUGGUAACGCGUCUACCUCCUAAGGAGAAGACUGCGGGUCCGAGUCCCGUACGGAACG [U8A C29A U54C], the yeast fitness is not above 0.5.

On to GUUCCGUAGGCGUAAUGGUAACGCGUUUCCCUCCUAAGGAGAUGACUGCGGGUUCGAGUCCCGUACGGAACG [U8A C27U A43U], for which the yeast fitness is not above 0.5.

As to GUUCCGUAGGCGUAAUGGUAAUGCGUCUCCCUCCUAAGGAGAAGACUGCGGGUUCGAGUCCCGUACGGCCCG [U8A C22U A69C A70C], the yeast fitness was determined as 0.595.

Regarding GUUCCGUAGGCGUAAUGGUAACGGGUCUCCCUCCUAAGGAGAGGACUGUGGGUUCGAGUCCCGUACGGAACG [U8A C24G A43G C49U], the yeast fitness is not above 0.5.

In the case of GUUCCGUAGGUGUAAUGGUAACGCGUCUCCCUCCUAAGGAGAAGACGGCGGGUUCGAGUCCCGUACGGAACG [U8A C11U U47G], the yeast fitness is not above 0.5.

Consider GUUCCGUAGGCGUAAUGGUAACGCGUAUCCCUCCUAUGGAGAAGACUGCGGGUUCGUGUCCCGUACGGAACG [U8A C27A A37U A57U], for which the yeast fitness is not above 0.5.

On to GUUCCGUAGGUGUAAUGGUAACGCGUCUCCCUCCUAAGGAGAAGAUUGCGGGUUCGAGUCCCGUACGGAACG [U8A C11U C46U], for which the yeast fitness is not above 0.5.

Consider GUUCCGUAGGCGUAAUGGUAACGCGUCUGCCUCCUAAGGGGAAGACUGCGGGUUCGAGUCCCGUACGGAACG [U8A C29G A40G], for which the yeast fitness was 0.639.

With GUUCCGUAGGUGUAAUGGUAACGCGUCUCCGUCCUAACGCGAAGACUGCGGGUUCAAGUCCCGUACGGAACG [U8A C11U C31G G38C A40C G56A], the yeast fitness was not above 0.5.

On to GUUCCGUAGGCGUAAUGGUAACGCGUCUUCCUUCUAAGGAGAAGACUGCGGGAUCGAGGCCCGUACGGAACG [U8A C29U C33U U53A U59G], for which the yeast fitness is not above 0.5.

As for GUUCCGUAGGCGUAAUGGUAACGUGUCCCCCUCCUAAGGCGAAGACUGCGGGUUCGAGUCCCGUACCGAACG [U8A C24U U28C A40C G67C], the yeast fitness is not above 0.5.

Take GUUCCGUAGGCGUAAUGGUAACGAGUCUCUUUCCUAAGGAGAAGACUCCGGGUUCGAGUCCCGUACGGAACG [U8A C24A C30U C31U G48C]: the yeast fitness amounted to 0.58.

As for GUUCCGUAGGUGUAAUGGUAACGCCUCUCCCUCCUAAGCAGAAGUCUGCGGGUUCGAGUCCCGUACGGAACG [U8A C11U G25C G39C A45U], the yeast fitness is not above 0.5.

GUUCCGUAGGUGUAAUGGUAACGCGUCUCCCUCCUAAGGAGAAGACUGCGGGUUCGAGUCUUGUAAGGAACG [U8A C11U C61U C62U C66A]: the yeast fitness was not above 0.5.

In the case of GUUCCGUAGGCGUAAUGGUAACGAGUCCCCCUCCUAAGGAGAAGACUGCGGGUUCAAGUCCCGUACGGAACG [U8A C24A U28C G56A], the yeast fitness came out at 0.556.

Regarding GUUCCGUAGGCGUAAUGGUAACGGGUCUCCCUCCUAAGGAGAAGACUGCGGGUUCGAGUCCCGUACGGAACG [U8A C24G], the yeast fitness was not above 0.5.

As to GUUCCGUAGGCGUAAUGGUAACGAGUCUCCCUCCUAAGGAGAAGACUGCGGGUUCGAGUCCCGUACGGAACG [U8A C24A], the yeast fitness is 0.624.

Regarding GUUCCGUAGGCGUAAUGGUAACGCGUAUCCCUCCUAAGCAGAAGACUGCGCGUUCGAGUCCCGUACGGAACG [U8A C27A G39C G51C], the yeast fitness was not above 0.5.

Take GUUCCGUAGGCGUAAUGGUAACGAGUCUCCCUCCUAAGGAGAAGACUGCGGGUUCGAGUCCCGAACGGAACG [U8A C24A U64A]: the yeast fitness was not above 0.5.

Turning to GUUCCGUAGGCGUAAUGGUAACGCGUCUUCAUCCUAAAGAGAAGACUGCGGGUUCGAGUCCCGUACGGAACG [U8A C29U C31A G38A], the yeast fitness is not above 0.5.

As for GUUCCGUAGGUGUAAUGGUAACGCGUCUCCCUCCUAAGGAGAAGACGGCGGGUUCGAGUCCCGUACAGAACG [U8A C11U U47G G67A], the yeast fitness is not above 0.5.

Consider GUUCCGUAGGCGUAAUGGUAACGCGUCUGCCUCCUAAGGGGAAGACUGCGGGUUCGAGUCCCAUACGGAACG [U8A C29G A40G G63A], for which the yeast fitness was not above 0.5.

GUUCCGUAGGCGUAAUGGUAACGUGUCUCCCUCCUAAGGUGCAGUCUGCGGGUUCGAGUCUCGUACGGAACG [U8A C24U A40U A42C A45U C61U]: the yeast fitness was not above 0.5.

As to GUUCCGUAGGCGUAAUGGUAACGGGUCUCCCUCCUAAGGACAAGACUGCGGGUUCGAGUCCCGUGCGGAACG [U8A C24G G41C A65G], the yeast fitness was not above 0.5.

As to GUUCCGUAGGUGUAAUGGUAACGCCUCUCCCUCCUAAGCAGAAGACUGCGGGUUCGAGUCCCGUACGGAACG [U8A C11U G25C G39C], the yeast fitness was not above 0.5.

Regarding GUUCCGUAGGCGUAAUGGUAACGCGUAUCCCUCCUAUGGAGAAGACUGCGGGUUCGAGUCCCGUACGGAACG [U8A C27A A37U], the yeast fitness was not above 0.5.

With GUUCCGUAGGCGUAAUGGUAACGCGUCUUCCUCUUAAGGAGAAGACUGAGGGUUCGAGUCCCGUACAGAACG [U8A C29U C34U C49A G67A], the yeast fitness is not above 0.5.

In the case of GUUCCGUAGGCGUAAUGGUAACGUGUCUCCCUCCUAAGGUGCAGUCUGUGGGUUCGAGUCCCGUACGGAACG [U8A C24U A40U A42C A45U C49U], the yeast fitness is not above 0.5.
